The target of experiment [1] is T1, Inhibitor of nuclear factor kappa-B kinase subunit alpha (Homo sapiens, UniProt O15111).
T1 sequence (O15111 whole entry): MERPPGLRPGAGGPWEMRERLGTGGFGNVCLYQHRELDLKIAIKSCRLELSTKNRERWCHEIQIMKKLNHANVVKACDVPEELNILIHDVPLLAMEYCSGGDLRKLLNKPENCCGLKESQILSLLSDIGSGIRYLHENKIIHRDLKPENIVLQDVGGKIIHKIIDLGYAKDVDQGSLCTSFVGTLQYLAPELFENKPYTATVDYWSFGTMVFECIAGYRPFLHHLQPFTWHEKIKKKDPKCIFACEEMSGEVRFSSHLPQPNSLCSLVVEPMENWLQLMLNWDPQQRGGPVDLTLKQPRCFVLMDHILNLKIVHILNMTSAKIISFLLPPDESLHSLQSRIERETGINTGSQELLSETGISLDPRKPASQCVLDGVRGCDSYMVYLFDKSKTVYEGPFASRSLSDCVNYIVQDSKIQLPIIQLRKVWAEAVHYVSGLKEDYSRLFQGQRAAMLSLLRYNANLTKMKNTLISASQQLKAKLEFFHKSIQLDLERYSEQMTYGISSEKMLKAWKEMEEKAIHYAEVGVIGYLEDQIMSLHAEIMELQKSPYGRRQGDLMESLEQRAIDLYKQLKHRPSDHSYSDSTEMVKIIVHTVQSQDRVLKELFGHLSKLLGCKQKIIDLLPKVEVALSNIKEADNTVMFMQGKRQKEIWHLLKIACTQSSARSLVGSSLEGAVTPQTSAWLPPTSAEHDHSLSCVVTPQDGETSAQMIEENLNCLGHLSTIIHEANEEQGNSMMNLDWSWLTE
The experiment is described as follows: Inhibition of human IKKalpha using ERLLDDRHDSGLDSMKDEE as substrate after 60 mins in presence of ATP by ADP-Glo kinase assay.

Experiment [2] concerns the target T2, Inhibitor of nuclear factor kappa-B kinase subunit beta (Homo sapiens, UniProt O14920).
T2 sequence (O14920 whole entry): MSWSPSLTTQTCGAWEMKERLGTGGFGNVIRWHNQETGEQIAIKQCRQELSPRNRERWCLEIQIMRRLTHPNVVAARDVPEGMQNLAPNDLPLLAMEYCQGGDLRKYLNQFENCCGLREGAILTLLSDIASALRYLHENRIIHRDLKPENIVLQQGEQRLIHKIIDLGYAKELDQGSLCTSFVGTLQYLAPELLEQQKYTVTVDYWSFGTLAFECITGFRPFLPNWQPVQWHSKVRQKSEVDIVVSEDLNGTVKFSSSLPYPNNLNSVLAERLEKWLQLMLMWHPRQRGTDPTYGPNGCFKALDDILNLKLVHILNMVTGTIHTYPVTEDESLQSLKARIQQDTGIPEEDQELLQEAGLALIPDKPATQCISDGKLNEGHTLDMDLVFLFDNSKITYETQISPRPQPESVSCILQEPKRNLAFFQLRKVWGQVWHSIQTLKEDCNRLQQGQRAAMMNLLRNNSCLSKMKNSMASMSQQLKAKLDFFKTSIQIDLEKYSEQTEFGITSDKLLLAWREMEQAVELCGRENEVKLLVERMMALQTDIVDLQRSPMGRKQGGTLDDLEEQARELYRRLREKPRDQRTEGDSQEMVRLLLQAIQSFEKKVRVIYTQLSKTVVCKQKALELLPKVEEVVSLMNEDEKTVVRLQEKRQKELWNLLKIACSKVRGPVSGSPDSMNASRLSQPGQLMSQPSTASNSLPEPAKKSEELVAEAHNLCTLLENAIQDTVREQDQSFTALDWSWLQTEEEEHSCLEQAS
Kind of experiment: Inhibition of human IKKbeta using ERLLDDRHDSGLDSMKDEE as substrate after 60 mins in presence of ATP by ADP-Glo kinase assay. (ADP-Glo turns the ADP formed in a reaction into a luminescent signal.)

For experiment [3], the system named is MDA-MB-231. Kind of experiment: Antiproliferative activity against human MDA-MB-231 cells assessed as DNA content after 72 hrs by Hoechst 33258 staining based fluorescence assay. It is filed as functional, cell-based. To be noted: MDA-MB-231, 72 h. In short, it runs like this:
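MDA-MB-231 cells (5 x 10³/well) grown in DMEM with 10% FBS and exposed to 0.001 - 200 µM compound or DMSO vehicle for 72 h. Cells were washed with PBS and lysed in 0.02% SDS in SSC buffer for 1 h at 37 °C. Hoechst 33258 (1 µg/mL) was then added and fluorescence read at ex 355/em 460 nm. IC50 taken by nonlinear regression; mean ± SD of three independent experiments.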

Experiment [4] relates to MDA-MB-231. The experiment is described as follows: Cytotoxicity against human MDA-MB-231 cells after 72 hrs by CellTox green assay. In kind it is cell-based. To be noted: MDA-MB-231, 72 h. In short, it runs like this:
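MDA-MB-231 cells (5×10^3/well) exposed to 0.001 - 100 µM compound or DMSO vehicle for 72 h. Membrane-integrity loss read by CellTox green fluorescence. IC50 taken by nonlinear regression; mean ± SD of three independent experiments.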

Experiment [5] addresses Mitogen-activated protein kinase kinase kinase 14 (Homo sapiens, UniProt Q99558). Kind of experiment: Inhibition of human NIK using AKDVDQGSLCTSFVGTLQY as substrate after 60 mins in presence of ATP by ADP-Glo kinase assay.
Experiment [6] has as its target T3, Inhibitor of nuclear factor kappa-B kinase subunit epsilon (Homo sapiens, UniProt Q14164).
T3 sequence (Q14164 whole entry): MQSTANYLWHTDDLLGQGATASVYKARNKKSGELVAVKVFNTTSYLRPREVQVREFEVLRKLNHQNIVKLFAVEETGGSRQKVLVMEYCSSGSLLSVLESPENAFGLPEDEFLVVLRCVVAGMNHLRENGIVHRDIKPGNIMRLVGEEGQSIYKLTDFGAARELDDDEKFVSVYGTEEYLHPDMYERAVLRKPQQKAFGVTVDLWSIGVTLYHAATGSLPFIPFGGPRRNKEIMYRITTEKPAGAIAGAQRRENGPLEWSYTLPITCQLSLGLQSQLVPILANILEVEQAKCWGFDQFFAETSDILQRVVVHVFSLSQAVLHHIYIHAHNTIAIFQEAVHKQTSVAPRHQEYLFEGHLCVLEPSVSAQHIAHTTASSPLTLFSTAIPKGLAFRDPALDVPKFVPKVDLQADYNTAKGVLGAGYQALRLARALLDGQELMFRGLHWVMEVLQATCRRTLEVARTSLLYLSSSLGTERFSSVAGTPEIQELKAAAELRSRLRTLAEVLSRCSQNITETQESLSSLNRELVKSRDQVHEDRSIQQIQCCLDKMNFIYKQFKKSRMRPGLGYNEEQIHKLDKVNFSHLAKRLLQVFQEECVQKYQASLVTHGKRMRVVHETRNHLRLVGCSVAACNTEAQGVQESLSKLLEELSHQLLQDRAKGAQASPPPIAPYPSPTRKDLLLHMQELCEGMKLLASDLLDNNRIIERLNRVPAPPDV
Kind of experiment: Inhibition of human IKKepsilon using ERLLDDRHDSGLDSMKDEE as substrate after 60 mins in presence of ATP by ADP-Glo kinase assay.

The target in experiment [7] is T4, Inhibitor of nuclear factor kappa-B kinase subunit alpha (Homo sapiens) (UniProt O15111).
T4 sequence (whole entry): T1 sequence (O15111 whole entry)
Kind of experiment: Inhibition of human IKKalpha at 100 uM using ERLLDDRHDSGLDSMKDEE as substrate after 60 mins in presence of ATP by ADP-Glo kinase assay relative to control.

Chain of Mitogen-activated protein kinase kinase kinase 14 (Q99558 whole entry): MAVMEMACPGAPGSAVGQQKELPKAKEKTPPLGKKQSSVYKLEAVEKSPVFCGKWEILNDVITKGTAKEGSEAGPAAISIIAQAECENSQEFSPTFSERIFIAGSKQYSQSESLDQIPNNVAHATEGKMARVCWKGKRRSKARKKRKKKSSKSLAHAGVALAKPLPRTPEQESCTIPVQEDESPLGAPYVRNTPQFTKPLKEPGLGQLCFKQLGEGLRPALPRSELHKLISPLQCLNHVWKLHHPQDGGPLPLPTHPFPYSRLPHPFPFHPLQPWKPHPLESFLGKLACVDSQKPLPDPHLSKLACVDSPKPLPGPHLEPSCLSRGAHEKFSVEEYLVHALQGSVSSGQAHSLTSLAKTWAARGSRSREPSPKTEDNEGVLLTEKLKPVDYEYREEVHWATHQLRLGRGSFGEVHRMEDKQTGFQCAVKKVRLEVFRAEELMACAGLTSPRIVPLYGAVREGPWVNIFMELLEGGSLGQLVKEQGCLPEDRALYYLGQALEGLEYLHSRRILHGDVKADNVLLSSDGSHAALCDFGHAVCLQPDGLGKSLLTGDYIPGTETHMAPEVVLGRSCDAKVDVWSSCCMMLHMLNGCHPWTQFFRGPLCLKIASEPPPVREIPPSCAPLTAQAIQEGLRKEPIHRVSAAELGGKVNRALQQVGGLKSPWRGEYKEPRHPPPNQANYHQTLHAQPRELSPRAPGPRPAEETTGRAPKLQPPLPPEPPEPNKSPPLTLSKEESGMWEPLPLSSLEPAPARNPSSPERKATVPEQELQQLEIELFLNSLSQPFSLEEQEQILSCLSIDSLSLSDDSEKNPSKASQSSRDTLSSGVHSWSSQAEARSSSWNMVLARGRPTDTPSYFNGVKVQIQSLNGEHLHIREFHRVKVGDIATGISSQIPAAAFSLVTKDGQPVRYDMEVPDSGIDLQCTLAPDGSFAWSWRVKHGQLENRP

The IC50 is the point on the concentration scale where inhibition reaches its midpoint. For orientation: inhibition means how much of the control response was suppressed. Turning to `O=C(Nc1cc(C(F)(F)F)cc(C(F)(F)F)c1)c1cc(Cl)ccc1O` [IMD-0354], the IC50 was > 100 µM in experiment [1]; > 100 µM in experiment [2]; 0.64 µM with MDA-MB-231 [3]; 0.85 µM in the experiment with MDA-MB-231 [4]; > 100 µM in experiment [5]; > 100 µM in experiment [6]. Further, in experiment [7], the inhibition stood at 3.45%.

As to `O=C(Nc1cc(C(F)(F)F)cc(C(F)(F)F)c1)c1nsnc1O`, the IC50 in experiment [1] is > 100 µM; in experiment [2], > 100 µM; in the experiment on MDA-MB-231 [3] it was 1.29 µM; with MDA-MB-231 [4] it was 53 µM; in experiment [5], > 100 µM; in experiment [6], > 100 µM. Besides, in experiment [7], the inhibition was found to be 25.2%.

For the origin of these results see ChEMBL document CHEMBL4261552, “4-Hydroxy-N-[3,5-bis(trifluoromethyl)phenyl]-1,2,5-thiadiazole-3-carboxamide: a novel inhibitor of the canonical NF-κB cascade” (Medchemcomm, 2017).
